Experiment: Toxicity liver stage against HepG2, at 10uM
Format: cell-based
Design: test concentration 10 uM, cell line HepG2-A16-CD81EGFP
Settings: human, HepG2-A16-CD81EGFP cells; read-out: INHIBITION
Method in brief: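 Uninfected HepG2-A16-CD81EGFP cells, 3 × 10^3 per well, 1536-well, plated on prespotted compound at 10 μM final, parasite-free screening media added to match infected plates; puromycin 10 μM positive, DMSO 0.5% negative; run in parallel with 48 h PbLuc assay at 37 °C, 5% CO2; viability by CellTiter-Glo luminescence, normalized to controls.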

SMILES	cytotoxicity at 10 µM [%]
O=C(NCCN1CCCCC1)C(c1ccccc1)N1CCCC1 (configuration not stated)	-1.46
CC(C)n1ccc2cc(C(=O)Nc3nc[nH]n3)ccc21	4.06
COCC(C)NC(=O)c1nnn(-c2ccc(OC)cc2)n1 (configuration not stated)	1.87
Nc1cccnc1N1CCC(C(F)(F)F)CC1	8.19
CCC(CC)NC(=O)c1ccc2c(c1)C(c1nc[nH]n1)CN2S(C)(=O)=O (configuration not stated)	-138
COC1COC2(CCN(C(=O)c3cnc(C)cn3)CC2)C1 (configuration not stated)	4.29
COCC1c2nnn(CC3CC3)c2CCN1C(=O)C1CCOCC1 (configuration not stated)	-136
COCC(=O)N1CCC2(COCc3cnc(-c4ccccc4)nc32)C1 (configuration not stated)	2.65
CCCNC(=O)c1nc2c(o1)CN(C(=O)CN(C)C)C2	0.0773
O=C(c1cccs1)N1CCN(CC2CC2)c2ncccc2C1	0.835
O=C(O)c1nnn(-c2ccc(OC(F)(F)F)cc2)c1-c1ccncc1	-5.85
Cc1cc(C(F)(F)F)nn1CC(C)C(=O)Nc1ccccn1 (configuration not stated)	9.84
CCn1nc(C)c2c1cnn2CCNS(=O)(=O)c1ccccc1	6.28
CCc1nnc(SCc2nonc2C)n1C	-1.04
Nc1nccnc1C1CN(Cc2ccc(OCC(=O)O)cc2)CCO1 (configuration not stated)	-2.11
CCc1nccn1-c1cncc(C2CCN(C(=O)COC)CC2)n1	-37.3
CS(=O)(=O)c1cn[nH]c1C1CCCCN1C(=O)c1cnccn1 (configuration not stated)	-2.13
CN(C)CC(=O)N1C[C@@H]2CC[C@H](Oc3ccccc3)[C@@H]2C1	-26.4
Cc1ncc(CN2CCCC(c3nc4ccccc4n3C(C)C)C2)s1 (configuration not stated)	-24.9
O=C(Cc1ccccn1)N1CCC(O)(Cn2ccc3ccncc32)CC1	-5.24
Cc1cc(-c2cnc(NC3CC3)nc2-c2ccco2)on1	-23.2
O=C(O)C1(Cc2cccc(-c3ccc(F)cc3)c2)CCOCC1	-24.1
Cc1cc(C)nc(Nc2cccc(C3CCCN(C(C)C)C3)n2)n1 (configuration not stated)	-19.4

SMILES	cytotoxicity at 10 µM [%]
O=C(CSc1nnc(N2CCOCC2)s1)NCc1cccs1	1.66
O=C(NC1CCCCC1)c1c(F)cccc1F	3.32
Cc1nc(CNC(=O)NCC2(C)CCCc3ccccc32)no1 (configuration not stated)	-3.05
CSc1cc2c(cc1NC(=O)N(C)Cc1cnn(C)c1)OCCO2	5.25
CN1CCN(C2CCN(Cc3noc(C(C)(C)C)n3)CC2)C1=O	17.1
CCC1COCCN1C(=O)CNC(=O)c1ccoc1C (configuration not stated)	-7.51
COCCCn1ccc(NC2CCSCC2)n1	3.04
CN(CC(N)=O)Cc1c(Cl)ccc2cccnc12	4.53
Cc1nnc(NCc2ccc(N3CCC(CO)CC3)cc2)c(C#N)c1C	-2.83
O=C(CN1CCS(=O)(=O)CC1)NC1CCOc2ccccc21 (configuration not stated)	5.44
O=C(CCn1ccc2ccccc21)N1CCC(Nc2cccnc2)CC1	9.08
Cn1c(C2CC2)nc2cc(NC(=O)C3CC=CC3)ccc21	2.8
Cc1csc(CCCNC(=O)NC2CC(=O)N(C(C)(C)C)C2)n1 (configuration not stated)	-8.88
CC(NC(=O)c1cc(-c2cccc(Cl)c2)no1)C(=O)N(C)C (configuration not stated)	-2.16
COc1cc(C(=O)N2CCC(Nc3cccnc3)CC2)ccc1C	-134
Cc1nc(CNC(=O)NCc2ccc(OCC3CC3)nc2)cs1	5.07
COCCN1C(=O)CC(N2CCN(c3ccccc3)CC2)C1=O (configuration not stated)	1.22
COc1cccc2[nH]cc(CCNC(=O)N3CCC[C@H]3CO)c12	-12.6
Cc1nn(C)c(C)c1CC(=O)N1CCCC1Cn1cccn1 (configuration not stated)	-14.8
Cc1nn(C(C)C)c(C)c1S(=O)(=O)Nc1ccc(C(=O)O)c(Cl)c1	-9.5
NC(=O)C1CN(c2ccc3c(Cl)ccnc3c2F)CCO1 (configuration not stated)	3.06
CC(C)(C)C(=O)NCCCn1cncn1	-9.46
N#Cc1ccc(NCCc2n[nH]c(=O)[nH]2)cc1Cl	26.5

SMILES	cytotoxicity at 10 µM [%]
Cc1cc(=O)n(C)cc1NC(=O)Cc1cccc(Cl)c1	-12.8
Cc1noc(C)c1CSCc1nc(N)c2ccccc2n1	5.15
COCC(=O)NC(c1ccc(Cl)cc1)C(F)(F)F (configuration not stated)	6.76
CS(=O)(=O)CCCN(CCc1cccc(F)c1)C1CC1	-18.3
Cc1ccc(CN(C)c2cc(N3CCCC3CO)ncn2)s1 (configuration not stated)	5.6
CCCc1nccn1CCn1cnc2ccsc2c1=O	0.0394
CC(C)(C)NS(=O)(=O)c1cc(NC(=O)C2CC2)ccc1F	-10.6
COCC1CN(C(=O)Nc2cc(C(F)(F)F)ccc2F)CCO1 (configuration not stated)	4.24
COc1cc(F)c(S(=O)(=O)N2CCN(C)Cc3ccccc32)cc1OC	3.84
O=C(NCc1ccoc1)NC1CCCN(c2ncccn2)C1 (configuration not stated)	-1.27
Cc1nc(C)n(C2CCCN(C(=O)Cc3cccnc3)C2)n1 (configuration not stated)	-2.15
CS(=O)(=O)N[C@@H]1CCN(Cc2cccs2)[C@H]1Cc1cccnc1	-78.5
Cc1cc(C)n(CC(C)NC(=O)C2(c3ccccc3F)CC2)n1 (configuration not stated)	-0.844
O=C(c1cccnc1-c1ccc2c(c1)OCCO2)N1CCCC1	3.82
COc1cccc2c1OCC(C(=O)N1CCN(CCS(C)(=O)=O)CC1)C2 (configuration not stated)	1.28
Cc1noc(C)c1C(=O)N1CCC2(CC1)c1nc[nH]c1CCN2C	7.9
Cc1nc(C2CCCNC2)cc(N(Cc2c(C)nn(C)c2C)C2CC2)n1 (configuration not stated)	-7.23
CC(C)Cn1cncc1-c1nc2c([nH]1)CCCNC2=O	15
CC1CCN(CC(=O)N(C)CCc2noc(C3CC3)n2)C1=O (configuration not stated)	-133
Cc1cc(C)c(C(=O)NC(CN2CCCC2)c2ccccc2)c(=O)[nH]1 (configuration not stated)	-2.57
Fc1cc(Cl)cnc1N1CCCC(c2nccn2Cc2ccccn2)C1 (configuration not stated)	-3.54
O[C@H]1[C@H](n2cc(-c3cncnc3)nn2)c2ccccc2C12CCNCC2	-1.39
O=c1[nH]nc(C2CC2)n1-c1cccc(Cl)c1	-3.11

SMILES	cytotoxicity at 10 µM [%]
CSc1nccc(N2CCC3(CCCN(CC4CC4)C3)C2)n1 (configuration not stated)	-10.1
CN1C(=O)C2(CCN(c3nccc4occc34)CC2)c2ccccc21	1.16
CCN(Cc1cnn(C)c1)C[C@H]1CC[C@@H](Cc2ccc(OC)nc2)O1	1.94
CCCn1ncnc1C(C)NC(=O)CC1CCN(C(C)C)CC1 (configuration not stated)	-150
CNC(=O)c1ccc(OC2CCN(S(C)(=O)=O)CC2)c(Cl)c1	1.49
CC(=O)N1CCC(c2cc(C(F)(F)F)n3ccnc3n2)CC1	1.56
CCN(Cc1ccc2c(c1)OCO2)S(=O)(=O)N(C)C	-2.97
Cc1cccc(C(=O)N2CCCCC2c2nc(C)cs2)n1 (configuration not stated)	-7.26
O=C(NCC1CCCO1)N1CCN(Cc2ccc3c(c2)CCO3)CC1 (configuration not stated)	-5.91
O=C(c1nn(-c2ccccc2F)cc1O)N1CCCSCC1	-0.0414
CCc1ccc(C(=O)N2CCN(CC(O)CC)CC2)o1 (configuration not stated)	-17.6
COc1c(C)cnc(CN2CCOC(Cn3nc(C)cc3C)C2)c1C (configuration not stated)	3.66
Cc1nn(C)c(N2CCOCC2)c1CNC1CCN(C2CC2)CC1	-3.96
Fc1ccc(-c2cnc(CN3CCOC(Cn4cccn4)C3)o2)cc1 (configuration not stated)	-12.1
Cc1nc(C2CCCN(C(=O)c3cc(C(C)(C)C)on3)C2)no1 (configuration not stated)	-11.9
CC(=O)Nc1nc(C(=O)NCc2ccc(N3CCOC(C)C3)nc2)cs1 (configuration not stated)	0.109
CN(Cc1nnc2n1CCC2)C(=O)CCc1ccc2c(c1)OCO2	-14
O=C(NCc1nncn1-c1ccccc1)C1CC1	-13.1
CC(C)c1nc(C2CCCN2C(=O)CCn2cncn2)no1 (configuration not stated)	-2.38
Cc1ccc(C)c(S(=O)(=O)CCNC2CCc3ncnn3C2)c1 (configuration not stated)	-30.6
CC(NCc1nnc2n1CCCC2)C(=O)N1CCc2sccc2C1 (configuration not stated)	-26.2
Cc1nc(CN2CCN(C(C)c3nc(C4CC4)no3)CC2)no1 (configuration not stated)	-6.34
CC(C)(CNC(=O)NCCc1ccn(-c2ccccc2)n1)C(N)=O	-16.8

SMILES	cytotoxicity at 10 µM [%]
CN(C)c1cc(CNC(=O)c2cc(Cl)ccn2)ccn1	-15
Cc1nc(CN2CCCC(N(C)Cc3nnc(C4CC4)o3)C2)no1 (configuration not stated)	-24.2
CCOc1ccccc1CSCCn1nc2ccccn2c1=O	1.88
CCc1nc(CN2CCCN(C(=O)C3CCOC3)CC2)cs1 (configuration not stated)	3.09
COc1ccc(-c2nc(CNCCn3cccn3)cs2)cc1	-1.17
COc1cccc(CN(C)Cc2nc3c(cnn3C)c(=O)[nH]2)c1OC	-4.28
Cc1csc(N2CCN(C(=O)CCn3cncn3)CC2)n1	-5.97
CN(Cc1cnn(C)c1)C(=O)NCc1nnc2n1CCC2	-4.1
CCOCC(O)CN1CCN(C(=O)C2CC2)CC1 (configuration not stated)	-7.2
CC(NC(=O)N(C)Cc1ccc(Cl)s1)c1ccccn1 (configuration not stated)	0.313
O=C(c1cccn2ccnc12)N1CCCN(c2cccnn2)CC1	1.68
Cc1ccc(CN2C[C@H](N3CCOCC3)[C@@H]3OCCC[C@@H]32)o1	-125
C[C@H]1CN(C)C[C@@]12COCCN(C(=O)Cc1ccccc1)C2	3.65
Fc1cnc(N2CC[C@@H]3O[C@H](COCc4ccccn4)CC[C@@H]32)nc1	2.9
O=C1[C@H]2CN(Cc3ccco3)C[C@H]2CN1c1cncnc1	-3.64
Cc1n[nH]cc1CNCC1(c2ccc3c(c2)OCO3)CCOCC1	7.73
COCC(=O)NC[C@]12COC[C@H]1CN(c1ncc(F)cn1)C2	-143
CC1CCN(c2nc3cn(-c4ccccc4)c(=O)c-3c[nH]2)CC1	-12.6
Cc1nc(C)c(CC(=O)N2C[C@H]3CC[C@@H](C2)N(CC2CC2)C3)s1	-1.59
O=c1c2c[nH]c(N3CCOCC3)nc-2cn1-c1ccc2c(c1)OCO2	-13.1
